PMC9157599 (Materials Today Bio, 2022)
Numbered stars: 1 amine (or outer) side, 2 acyl side, 3 side chain; on linkers, the order of the positions; unused ones are H or OH. Square brackets hold non-standard residues; d marks the D form. Peptide text beside a SMILES is read from it. * marks the point of attachment. DAMPA = CN(Cc1cnc2nc(N)nc(N)c2n1)c1ccc(C(=O)*)cc1; γGlu = O=C(O)[C@H](CCC(=O)[*:2])N[*:1]

Legend:
[1] = tested on: RA-FLS; assay: Wound-healing; type: cell-based; conditions: 100 μM, 48 h culture then scratch, n = 6
Outline: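 RA-FLS were serum-starved 12 h, mixed with hydrogels (formed from 100 μM peptide) or MTX solution (100 μM), and cultured 48 h. Monolayers were then scratched. Migration rate was calculated from healed area after a further 12 and 24 h, n = 6.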

[2] = tested on: AIA mice; assay: Immunofluorescence staining of synovial tissues of AIA mice; type: in vivo, C57BL/6 mice; conditions: for fluorescence signal of iNOS (M1 macrophages) in synovial tissues: n = 3; for synovial pannus / neovascularization (CD31 expression): n = 3 (Fig. 6c, Figure S14)
Outline: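 AIA was induced in male C57BL/6 mice with CFA s.c., followed a week later by IFA into the hind pads. Knees received 20 μL intra-articular treatment twice weekly for 4 weeks. Knee joint sections were stained overnight at 4 °C with antibodies to CD31, F4/80, CD206 or iNOS (1:300), then Alexa Fluor 488 or Cy3 secondaries (1:8000, 2 h, room temperature) and DAPI. Imaging was by fluorescence microscopy, n = 3.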

[3] = tested on: AIA mice; assay: Histology and immunohistochemistry of knee joints of AIA mice; type: in vivo, C57BL/6 mice; conditions: day 28
Outline: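 Male 8-week C57BL/6 mice received CFA (1% w/v) s.c. in the fore underarm, then the same dose of IFA into both hind pads a week later. One week on, 20 μL test hydrogel or PBS was given intra-articularly into both knees twice weekly for 4 weeks (n = 5). On day 28 knees were fixed in 4% paraformaldehyde, EDTA-decalcified 30 days, stained H&E and safranin-O/fast green, and Mankin-scored.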

[4] = tested on: RA-FLS; assay: Transwell invasion assay; type: cell-based; conditions: transwell with Matrigel, 100 μM, 24 h, n = 6
Outline: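 RA-FLS were serum-starved 12 h and mixed with hydrogels or MTX solution (100 μM). They were seeded in the upper transwell chamber in serum-free medium with 12.5% Matrigel, with 20% FBS medium below as chemoattractant. After 24 h, invaded cells were stained with 2% crystal violet and counted microscopically, n = 6.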

[5] = tested on: RAW264.7 cells; assay: Immunofluorescence staining of iNOS and CD206 on RAW264.7; type: cell-based, Mice; conditions: 100 μM, 24 h
Outline: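 RAW264.7 cells were polarised with 1% w/v LPS-containing medium for 24 h, then exposed to test compound or hydrogel (100 μM) for another 24 h. Cells were immunostained for iNOS (M1) and CD206 (M2) and imaged by fluorescence.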

[6] = tested on: M1 macrophages (LPS-induced RAW264.7); assay: RT-qPCR of M1 markers in LPS-induced RAW264.7; type: cell-based, Mice; conditions: 100 μM, 24 h, compared to control group (LPS), n = 3
Outline: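 RAW264.7 cells were polarised to M1 with 1% w/v LPS medium for 24 h, then treated with test compound or hydrogel (100 μM) for 24 h. Total RNA was extracted with TRIzol, and iNOS, IL-6 and TNF-α mRNA were quantified by RT-qPCR.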

[7] = tested on: AIA mice; assay: Therapeutic effect in adjuvant-induced arthritis; type: in vivo, C57BL/6 mice; conditions: n = 5; for paw swelling after 4 weeks of treatment: 20 μL intra-articular, both knees, twice a week for 4 weeks; for clinical score: dynamic, up to 28 days; for skin temperature of hind paws: infrared camera, 28th day after administration
Outline: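 Male C57BL/6 AIA mice (CFA s.c. in the fore underarm; IFA into both hind pads a week later; treatment after one further week) were randomised to groups of n = 5. Dosing was 20 μL intra-articular into both knees twice weekly for 4 weeks. Arthritis was scored clinically, joint diameter was measured weekly by vernier caliper, and hind-paw skin temperature was recorded by infrared camera on day 28.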

[8] = biological target: proteinase K (Parengyodontium album, UniProt P06873); assay: Biostability of hydrogels exposed to proteinase K; type: in vitro ADME; conditions: for change of HPLC peak after addition of proteinase K: 37 °C, HPLC spectra (Fig. 1e)
Chain of proteinase K (P06873 106-384, species assumed): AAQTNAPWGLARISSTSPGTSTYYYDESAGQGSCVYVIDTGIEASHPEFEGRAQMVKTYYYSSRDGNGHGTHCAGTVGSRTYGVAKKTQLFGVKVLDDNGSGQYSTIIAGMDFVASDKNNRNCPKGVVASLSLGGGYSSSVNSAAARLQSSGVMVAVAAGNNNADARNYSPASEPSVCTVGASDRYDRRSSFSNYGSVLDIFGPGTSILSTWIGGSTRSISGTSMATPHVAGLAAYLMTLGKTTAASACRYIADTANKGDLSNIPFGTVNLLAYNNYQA
Outline: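 Peptide (1 mg in 5 mL PBS) incubated at 37 °C with proteinase K (3.2 units/mL). Aliquots were taken at each time point and analysed by reverse-phase HPLC on a C18 column, eluting with MeOH and water (each with 0.05% TFA).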

[9] = tested on: RA synovial fibroblast (RA-FLS); assay: MTT cell viability, RA-FLS; type: cell-based; conditions: 48 h
Outline: (§1)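 Cells were seeded at 10^4 per well and exposed for 48 h to test compound or hydrogel at 200, 100, 50, 10, 5 or 0 μM. Viability was read by MTT absorbance at 490 nm.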

[10] = tested on: human umbilical vein endothelial cell (HUVEC); assay: MTT cell viability, HUVEC; type: cell-based; conditions: 5-200 μM, 48 h, n = 3
Outline: as §1

[11] = tested on: HUVEC; assay: Live/dead staining, HUVEC; type: cell-based, human; conditions: 100 μM, 48 h, Calcein AM/PI; MTX-loaded compared to MTX-GFFY and free MTX groups
Outline: (§2)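 Cells were exposed to hydrogels or free MTX (100 μM) for 48 h, stained with Calcein AM (live) and propidium iodide (dead), and imaged by fluorescence microscopy.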

[12] = tested on: L929; assay: Live/dead staining, L929; type: cell-based, mouse; conditions: 100 μM, 48 h, Calcein AM/PI; MTX-loaded compared to MTX-GFFY and free MTX groups
Outline: as §2

[13] = tested on: M1 macrophages (LPS-induced RAW264.7); assay: Western blot of M1 markers in RAW264.7; type: cell-based, Mice; conditions: 100 μM, 24 h, compared to control group (LPS), n = 3
Outline: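 RAW264.7 cells were polarised with […] LPS for 24 h, then treated with test compound or hydrogel (100 μM) for 24 h. Lysate protein was quantified by Bradford assay, run on 10% SDS-PAGE and transferred to PVDF. Membranes were probed overnight at 4 °C for iNOS, IL-6 and TNF-α, then secondary antibody for 120 min at room temperature. Detection was by chemiluminescence, with tubulin reference and densitometry, n = 3.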

[14] = tested on: mouse fibroblast (L929); assay: MTT cell viability, L929; type: cell-based; conditions: 5-200 μM, 48 h, n = 3
Outline: as §1

[15] = tested on: RA-FLS; assay: Live/dead staining, RA-FLS; type: cell-based; conditions: 100 μM, 48 h, Calcein AM/PI
[16] = tested on: AIA mice; assay: Serum inflammatory cytokines in AIA mice; type: in vivo, C57BL/6 mice; conditions: compared to PBS group, without statistical difference, n = 3 (Figure S13)
[17] = Gelation by heating-cooling and recovery after injection; type: physicochemical
Outline: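 Gels were formed by dissolving peptide in PBS/Na2CO3 (pH 7.4), heating 30 s (flame or 100 °C water bath), then cooling at room temperature. Samples went onto the rheometer right after gelation: 40 mm parallel plates, 500 μm gap, frequency sweep 0.1–100 rad/s at 1% strain. Gel was measured before and after injection.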

[18] = hydrogel exposed to proteinase K at 37 °C, images (Figure S8)

SMILES	wound-healing rate at 24 h [1] [%]	fluorescence signal of iNOS (M1 macrophages) in synovial tissues [2]	synovial pannus / neovascularization (CD31 expression) [2]	synovial hyperplasia and joint structure (H&E staining) [3]	RA-FLS invasion into the lower chamber (cell numbers) [4]	expression of iNOS (M1 marker) in RAW264.7 cells [5]	relative gene expression of M1 markers (IL-6, TNF-α, iNOS) [6]	paw swelling after 4 weeks of treatment [7]	clinical score [7]	skin temperature of hind paws [7]	change of HPLC peak after addition of proteinase K [8]	further results
CN(Cc1cnc2nc(N)nc(N)c2n1)c1ccc(C(=O)N[C@@H](CCC(=O)O)C(=O)O)cc1 [MTX, methotrexate, reference compound]	100	significantly decreased	lowest among all treatment groups	synovial evasion was inhibited	inhibited approximately half	significantly decreased	not obvious	paw swelling was alleviated	gradually decreased	below 33 °C	–	wound-healing rate at 12 h ([1]; 12 h): 50%
CN(Cc1cnc2nc(N)nc(N)c2n1)c1ccc(C(=O)N[C@@H](CCC(=O)NCC(=O)N[C@@H](Cc2ccccc2)C(=O)N[C@@H](Cc2ccccc2)C(=O)N[C@@H](Cc2ccc(O)cc2)C(=O)O)C(=O)O)cc1 [MTX-GFFY] ({DAMPA-γGlu}-GFFY-OH)	50	significantly decreased	–	synovial evasion was inhibited	obviously decreased	–	–	paw swelling was alleviated	–	below 33 °C	gradually decreased	time after which hydrogel became flowable [8, 18]: 1 days; effect on RA-FLS at 100 μM ([9]; 100 μM): mild effects
CN(Cc1cnc2nc(N)nc(N)c2n1)c1ccc(C(=O)N[C@@H](CCC(=O)NCC(=O)N[C@H](Cc2ccccc2)C(=O)N[C@H](Cc2ccccc2)C(=O)N[C@H](Cc2ccc(O)cc2)C(=O)O)C(=O)O)cc1 [MTX-G^DF^DF^DY] ({DAMPA-γGlu}-G[dF][dF][dY]-OH)	40	lowest	lowest among all treatment groups	knee joint structure was well protected	obviously decreased	strongest inhibitory effect	all marker genes of M1 macrophages were significantly down-regulated	effectively relieved paw swelling	lowest among all groups	–	had no obvious change	effect on cell proliferation / cytotoxicity, HUVEC [10]: reduced the cytotoxicity; time hydrogel was stable in vitro [8, 18]: approximately 5 days; IL-6 expression level in synovial tissue (immunohistochemistry) [3]: decreased to a similar level to normal group; live/dead staining, HUVEC [11]: less L929 and HUVEC cells were dead; live/dead staining, L929 [12]: less L929 and HUVEC cells were dead; expression of M1 macrophage related proteins (iNOS, IL-6, TNF-α) [13]: best inhibitory effect; effect on cell proliferation / cytotoxicity, L929 [14]: reduced the cytotoxicity; effect on RA-FLS proliferation at 50 μM ([9]; 50 μM): significantly inhibited RA-FLS proliferation; live/dead staining, RA-FLS [15]: significantly enhanced the ratio of dead cells/live cells; level of serum IL-6 [16]: slightly lower; level of serum TNF-α [16]: slightly lower; time until hydrogel became stable (dynamic gelation process) ([17]; 10.317 mM (1 wt%) peptide in PBS, heating-cooling process (Figure S3)): ≤ 2 min; time to return to gel after injection ([17]; rheology before and after injection (Fig. 1d)): 5 min
